# From ChEMBL document CHEMBL1148827, “An investigation into the cytotoxicity and mode of action of some novel N-alkyl-substituted isatins” (J Med Chem, 2007)
# Active and inactive are the calls of the source. The calls are words filed in the database; no cut-off is given here.
# Assays:
# U-937 [1] = assay: Cytotoxicity against human U937 cells by MTS assay after 24 hrs; format: functional, cell-based; settings: U-937, 24 h
# Jurkat [2] = assay: Cytotoxicity against human Jurkat cells by MTS assay after 24 hrs; format: functional, cell-based
# MCF7 = assay: Cytotoxicity against human MCF7 cells by MTS assay after 24 hrs; format: functional, cell-based; settings: MCF7, 24 h
# Tubulin = assay: Displacement of [3H]colchicine from tubulin by scintillation proximity assay; format: protein-complex assay, Homo sapiens
# HCT-116 = assay: Cytotoxicity against human HCT116 cells by MTS assay after 24 hrs; format: functional, cell-based; settings: HCT-116, 24 h
# PC-3 = assay: Cytotoxicity against human PC3 cells by MTS assay after 24 hrs; format: functional, cell-based; settings: PC-3, 24 h
# U-937 [3] = assay: Effect on U937 cell morphology assessed as irregular membrane protrusions at 0.39 ug/ml after 24 hrs; format: functional, cell-based; settings: Homo sapiens
# In short: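 U937 cells (1.0 × 10⁴) exposed to compounds at 0.39 µg/mL for 24 h, with DMSO vehicle as control. Examined by brightfield light microscopy at 1000× magnification.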
# A-375 = assay: Cytotoxicity against human A375 cells by MTS assay after 24 hrs; format: functional, cell-based; settings: A-375, 24 h
# [4] = Cytotoxicity against human […] cells by MTS assay after 24 hrs; format: functional, cell-based
# Bos taurus = organism: Bos taurus; assay: Inhibition of bovine neuronal tubulin polymerization at 10 uM
# In short: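 Polymerization followed 1 h at 37 °C by fluorescence, ex 360 ± 10 nm / em 440 ± 10 nm. Duplicate wells.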
# Jurkat [5] = assay: Activation of caspase in Jurkat cells after 5 hrs relative to staurosporine; format: cell-based; settings: Homo sapiens
# In short: (§1)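 Cells exposed to test compound for 5 h at 37 °C; 2 µM staurosporine as positive control. Apo-ONE homogeneous caspase-3/7 reagent then added for 1 h at room temperature. Fluorescence read at excitation 485 nm, emission 520 nm. Values normalized to staurosporine. Means ± SE of one representative experiment run in triplicate.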
# U-937 [6] = assay: Cell cycle arrest in human U937 cells assessed as increase in S and sub G1 phase accumulation at 2 uM; format: functional, cell-based
# In short: (§2)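 U937 cells treated 4 h or 24 h against DMSO vehicle, with 0.5 µM vinblastine sulfate as reference. Cells (2.0 × 10⁴) fixed in ice-cold 70% ethanol at -20 °C for 30 min to overnight. Stained 30 min at 37 °C with 40 µg/mL PI plus 100 µg/mL RNase A in PBS pH 7.4. DNA content read by flow cytometry and cell-cycle phase proportions calculated.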
# U-937 [7] = assay: Effect on stability of microtubules in U937 cells assessed as alteration of microtubule organisation at 1.7 uM after 24 hrs; format: functional, cell-based; settings: Homo sapiens
# In short: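 U937 cells (2.2 × 10⁵/mL) seeded, held 24 h, then exposed 24 h to 0.78 µg/mL (1.7 µM) compound. Controls: 2 µM vinblastine or 2.5% DMSO. […] Cells washed in PBS and imaged by confocal microscopy, excitation 488 nm, emission 500–540 nm.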
# U-937 [8] = assay: Activation of caspase in U937 cells after 5 hrs relative to staurosporine; format: cell-based; settings: Homo sapiens; in short: as §1
# U-937 [9] = assay: Cell cycle arrest in human U937 cells assessed as increase in S and sub G1 phase accumulation at 1 uM; format: functional, cell-based; in short: as §2
SMILES,IC50 (U-937 [1]) [nM],IC50 (Jurkat [2]) [nM],IC50 (MCF7) [nM],IC50 (HCT-116) [nM],IC50 (A-375) [nM],IC50 [4] [nM],also measured
COC(=O)c1ccc(CN2C(=O)C(=O)c3cc(Br)cc(Br)c32)cc1,1190,1190,9050,,,,
COc1cc(-c2ccc3c(c2)NC(=O)/C3=C\c2ccc[nH]2)ccc1O,,,,,,,IC50 (Tubulin): 130 nM
COCCN1C(=O)C(=O)c2cc(Br)cc(Br)c21,3440,8950,6670,,,,
O=C1C(=O)N(Cc2ccc(I)cc2)c2c(Br)cc(Br)cc21,2300,580,4220,3360,2400,2920,IC50 (PC-3): 10900 nM; Activity (U-937 [3]): Active
CC[C@]1(O)C[C@@H]2CN(CCc3c([nH]c4ccccc34)[C@@](C(=O)OC)(c3cc4c(cc3OC)N(C)[C@H]3[C@@](O)(C(=O)OC)[C@H](OC(C)=O)[C@]5(CC)C=CCN6CC[C@]43[C@@H]65)C2)C1 [VINBLASTINE],6880,,,,,,
O=C(O)c1ccc(CN2C(=O)C(=O)c3cc(Br)cc(Br)c32)cc1,> 14200,> 14200,> 14200,,,,
COc1ccc(CN2C(=O)C(=O)c3cccc(Br)c32)cc1,17600,,,,,,
COc1ccc(CN2C(=O)C(=O)c3ccc(Br)cc32)cc1,34100,,,,,,
COc1cccc(CN2C(=O)C(=O)c3cc(Br)cc(Br)c32)c1,1760,2000,2350,,,,
CC(C)(C)c1ccc(CN2C(=O)C(=O)c3cc(Br)cc(Br)c32)cc1,1130,660,2640,1660,890,980,IC50 (PC-3): 3060 nM; Activity (U-937 [3]): Active
O=C1C(=O)N(C/C=C/c2ccccc2)c2c(Br)cc(Br)cc21,2370,1420,7810,,,,Activity (U-937 [3]): Active; Activity (Bos taurus): Active
O=C1C(=O)N(Cc2ccccc2[N+](=O)[O-])c2c(Br)cc(Br)cc21,2270,,3180,,,,
O=C1C(=O)N(Cc2ccc(C(F)(F)F)cc2)c2c(Br)cc(Br)cc21,800,690,7130,840,1250,540,Activity (Jurkat [5]): Active; Activity (U-937 [6]): Active; IC50 (PC-3): 1170 nM; Activity (Bos taurus): Active; Activity (U-937 [7]): Active; Activity (U-937 [8]): Active; Activity (U-937 [9]): Active
O=C1C(=O)N(Cc2ccc(-c3ccccc3)cc2)c2c(Br)cc(Br)cc21,760,740,4880,830,1190,2060,IC50 (PC-3): 3420 nM; Activity (Bos taurus): Active
C=CCN1C(=O)C(=O)c2cc(Br)cc(Br)c21,6670,,,,,,
O=C1C(=O)N(Cc2ccc(Cl)cc2)c2c(Br)cc(Br)cc21,980,500,3870,1840,1680,2770,IC50 (PC-3): 2170 nM
O=C1C(=O)N(Cc2ccc(C(F)(F)F)cc2)c2cc(Br)ccc21,5210,5210,,,,,
O=C1C(=O)N(Cc2ccccc2)c2c(Br)cc(Br)cc21,1140,1140,7090,,,,
COc1ccc(CN2C(=O)C(=O)c3ccccc32)cc1,> 46800,,,,,,
COc1ccc(CN2C(=O)C(=O)c3cc(Br)ccc32)cc1,> 36100,,,,,,
COc1ccc(CN2C(=O)C(=O)c3c(Br)cccc32)cc1,> 36100,,,,,,
O=C1C(=O)N(Cc2ccc(Br)cc2)c2c(Br)cc(Br)cc21,630,630,5270,530,1220,1900,IC50 (PC-3): 3440 nM
Cc1ccc(CN2C(=O)C(=O)c3cc(Br)cc(Br)c32)cc1,490,490,11000,1220,2000,1910,Activity (U-937 [6]): Active; IC50 (PC-3): 4570 nM; Activity (Bos taurus): Active; Activity (U-937 [9]): Active
O=C1C(=O)N(Cc2ccc([N+](=O)[O-])cc2)c2c(Br)cc(Br)cc21,890,890,4320,2700,2500,2750,
CC(C)CCN1C(=O)C(=O)c2cc(Br)cc(Br)c21,2400,3470,7490,,,,Activity (U-937 [3]): Active
